According to ChEMBL document CHEMBL4382230, “Structure-activity relationships, biological evaluation and structural studies of novel pyrrolonaphthoxazepines as antitumor agents” (Eur J Med Chem, 2019):
Values after ≈ are worked out from the molar mass of the structure shown. Active and inactive are the calls of the source. The calls are words filed in the database; no cut-off is given here.

How the values were obtained:
NCI-H929 [1] = test: Cytotoxicity against human NCI-H929 cells after 48 hrs by MTT assay; assay type: functional, cell-based; conditions: NCI-H929, 48 h
Method in brief: (§1)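 Cells (NCI-H929 in RPMI-1640 GlutaMAX; SCC4 in DMEM GlutaMAX; 10% FBS, 37 °C, 5% CO2) treated with increasing concentrations for 48 h. IC50 is the mean of three independent experiments.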

Ca9-22 [2] = test: Induction of apoptosis in human Ca9-22 cells at 500 nM after 48 hrs by Annexin V/propidium iodide staining-based flow cytometric analysis relative to control; assay type: functional, cell-based
Method in brief: (§2)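 Seeding density: NCI-H929 and Ca9.22 at 30×10^4 cells/mL, SCC4 at 15×10^4 cells/mL. Cells exposed 48 h to compound (500 nM; 50 μM in SCC4 for one compound) or vehicle (1% EtOH v/v). Annexin V/PI staining, flow cytometry, 10,000 cells gated on vehicle-treated cells. Three independent experiments, mean ± S.E.M, T-test.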

SCC-4 [3] = test: Cytotoxicity against human SCC4 cells after 48 hrs by MTT assay; assay type: functional, cell-based; conditions: SCC-4, 48 h; method in brief: as §1
SCC-4 [4] = test: Induction of apoptosis in human SCC4 cells at 50 uM after 48 hrs by Annexin V/propidium iodide staining-based flow cytometric analysis relative to control; assay type: functional; method in brief: as §2
Ca9-22 [5] = test: Cytotoxicity against human Ca9-22 cells after 24 hrs by MTT assay; assay type: functional, cell-based; conditions: Ca9-22, 24 h
Ca9-22 [6] = test: Cytotoxicity against human Ca9-22 cells after 72 hrs by MTT assay; assay type: functional, cell-based; conditions: Ca9-22, 72 h
Ca9-22 [7] = test: Cytotoxicity against human Ca9-22 cells after 48 hrs by MTT assay; assay type: functional, cell-based; conditions: Ca9-22, 48 h
PC-9 [8] = test: Cytotoxicity against human PC9 cells assessed as reduction in cell survival at 0.1 to 10 uM after 18 hrs by MTT assay; assay type: functional, cell-based
Method in brief: (§3)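 Seeded at 2,500 cells/well in medium with 10% serum. After adhesion, exposed to 0.1, 1 and 10 μM in medium with 5% serum for 18 h. Medium then replaced with fresh medium containing 1.2 mM MTT for 4 h; formazan dissolved in DMSO, absorbance at 540 nm. Results given as % of basal response.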

HCC827 [9] = test: Induction of apoptosis in human HCC827 cells assessed as reduction in cyclin D1 expression at 10 uM after 18 hrs by Western blot analysis; assay type: functional, cell-based
Method in brief: (§4)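 PC9 and HCC827 maintained in DMEM with 10% FBS, then exposed to 10 μM compound for 18 h in 5% serum. Caspase 3 activation and cell cycle proteins examined by western blot.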

NB-4 [10] = test: Cell cycle arrest in human NB4 cells assessed as accumulation of cells at G1 phase after 24 hrs by propidium iodide staining-based flow cytometric analysis; assay type: functional
Method in brief: (§5)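 NB4 cultured at 37 °C, 5% CO2 in RPMI-1640 with 10% heat-inactivated FBS. Treated at 50 and 100 nM, 1 and 10 μM for 24 h. Cells fixed/permeabilized in 70% ethanol overnight at 4 °C, then given RNase and 20 μg/ml PI for 30 min. Doublets excluded, 20,000 events per sample; cell-cycle phase distribution analysed.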

PC-9 [11] = test: Induction of apoptosis in human PC9 cells assessed as reduction in cyclin D1 expression at 10 uM after 18 hrs by Western blot analysis; assay type: functional, cell-based; method in brief: as §4
HCC827 [12] = test: Cytotoxicity against human HCC827 cells assessed as reduction in cell survival at 0.1 to 10 uM after 50 to 60 hrs by MTT assay; assay type: functional, cell-based
NIH3T3 [13] = test: Cytotoxicity against mouse NIH/3T3 cells after 48 hrs by MTT assay; assay type: cell-based; conditions: NIH3T3, 48 h
Method in brief: (§6)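 Cells seeded at 12,000 to 17,000 per well depending on line, incubated overnight, then given serial dilutions of ligand for 48 h. MTT at 2.5 mg/mL added for 4 h at 37 °C, formazan solubilized overnight (10% SDS, 45% dimethylformamide, pH 5.5), absorbance read at 595/690 nm. IC50 from log-dose response curves; mean ± SE of three independent assays.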

NCI-H929 [14] = test: Induction of apoptosis in human NCI-H929 cells at 500 nM after 48 hrs by Annexin V/propidium iodide staining-based flow cytometric analysis relative to control; assay type: functional; method in brief: as §2
Tubulin (Homo sapiens) [15] = target: T1, Tubulin (Homo sapiens) (UniProt P68371+Q9H4B7+P0DPH7+P68366+Q13509+Q71U36+P04350+Q3ZCM7+P07437+P68363+Q9BQE3+Q6PEY2+Q13885+Q9BVA1+Q9BUF5); test: Inhibition of tubulin (unknown origin) polymerization at 27.5 uM measured over 70 mins by turbidity method; assay type: protein-complex assay
Method in brief: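 Tubulin at 25 µM in GAB buffer (10 mM sodium phosphate, 30% glycerol, 1 mM EGTA, 6 mM MgCl2, 1 mM GTP, pH 6.7) with 27.5 µM compound or DMSO vehicle. Turbidity is read at 355 nm for 70 min at 37 °C. Data are normalized to the initial stable absorbance plateau to correct for compound absorbance.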

HCC827 [16] = test: Induction of apoptosis in human HCC827 cells assessed as increase in caspase-3 expression at 10 uM after 18 hrs by Western blot analysis; assay type: functional, cell-based; method in brief: as §4
PC-9 [17] = test: Induction of apoptosis in human PC9 cells assessed as increase in p21 expression at 10 uM after 18 hrs by Western blot analysis; assay type: functional, cell-based; method in brief: as §4
HL-60 [18] = test: Cell cycle arrest in human HL60 cells assessed as accumulation of cells at G2/M phase at 10 uM after 24 hrs by propidium iodide staining-based flow cytometric analysis; assay type: functional
Method in brief: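 HL-60 exposed to 10 μM for 24 h, vehicle 0.1% DMSO. Cells plated at 2×10^5 cells/mL, stained in PBS with 0.1% sodium citrate, 0.1% NP40 and propidium iodide for 30 min at room temperature in the dark. DNA content by flow cytometry; G2/M fraction reported.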

A2780 = test: Cytotoxicity against human A2780 cells after 48 hrs by MTT assay; assay type: functional, cell-based; conditions: A2780, 48 h; method in brief: as §6
HL-60 [19] = test: Induction of autophagy in human HL60 cells assessed as increase in LC3B-2 levels at 10 uM after 105 mins in presence of lysosomal inhibitor chloroquine by immunoblot analysis; assay type: functional, cell-based
Method in brief: (§7)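 HL-60 in serum-supplemented RPMI 1640, or starved in Earle's Balanced Salts for 15 min beforehand, then treated with 10 μM compound with or without 40 μM chloroquine for 1 h 45 min or 16 h. LC3B-II measured by immunoblot, densitometry normalized to actin, three independent experiments, Student's T-test.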

[20] = Solubility of compound in pH 7.4 aqueous solution after 12 hrs by HPLC analysis; assay type: physicochemical
Method in brief: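 Water solubility at pH 7.4 measured by HPLC analysis.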

SCC-4 [21] = test: Induction of apoptosis in human SCC4 cells at 500 nM after 48 hrs by Annexin V/propidium iodide staining-based flow cytometric analysis relative to control; assay type: functional; method in brief: as §2
[22] = Cytotoxicity against human A2780AD cells after 48 hrs by MTT assay; assay type: functional, cell-based; method in brief: as §6
B16-F1 = test: Cytotoxicity against mouse B16-F1 cells assessed as reduction in cell survival at 0.1 to 10 uM after 18 hrs by MTT assay; assay type: functional, cell-based; method in brief: as §3
[23] = Ratio of IC50 for mouse NIH/3T3 cells harboring MDR G185 to IC50 for mouse NIH/3T3 cells
Method in brief: (§8)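 Relative resistance: IC50 in the P-gp overexpressing resistant line divided by IC50 in the parental line. Both IC50s came from the 48 h MTT assay (serial dilutions, absorbance at 595/690 nm, log-dose response curves, three independent assays).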

[24] = Solubility of compound in pH 3 aqueous solution after 12 hrs by HPLC analysis; assay type: physicochemical
B16-F10 = test: Cytotoxicity against mouse B16F10 cells assessed as reduction in cell survival at 0.1 to 10 uM after 18 hrs by MTT assay; assay type: functional, cell-based; method in brief: as §3
NIH3T3 [25] = test: Cytotoxicity against mouse NIH/3T3 cells harboring MDR G185 after 48 hrs by MTT assay; assay type: functional, cell-based; conditions: NIH3T3, 48 h; method in brief: as §6
[26] = Apparent solubility of compound in sodium phosphate buffer at 15 uM after 20 mins; assay type: physicochemical
PC-9 [27] = test: Induction of apoptosis in human PC9 cells assessed as increase in caspase-3 expression at 10 uM after 18 hrs by Western blot analysis; assay type: functional, cell-based; method in brief: as §4
Tubulin (Homo sapiens) [28] = target: T1, Tubulin (Homo sapiens); test: Binding affinity to tubulin (unknown origin) by analytical ultracentrifugation
[29] = Ratio of IC50 for human A2780AD cells to IC50 for human A2780 cells; assay type: functional; method in brief: as §8
A549 = test: Cytotoxicity against human A549 cells assessed as reduction in cell survival at 0.1 to 10 uM after 18 hrs by MTT assay; assay type: functional, cell-based; method in brief: as §3
HCC827 [30] = test: Cytotoxicity against human HCC827 cells assessed as reduction in cell survival at 0.1 to 10 uM after 18 hrs by MTT assay; assay type: functional, cell-based; method in brief: as §3
HCC827 [31] = test: Induction of apoptosis in human HCC827 cells assessed as increase in p21 expression at 10 uM after 18 hrs by Western blot analysis; assay type: functional, cell-based; method in brief: as §4
HL-60 [32] = test: Induction of autophagy in serum starved human HL60 cells assessed as increase in LC3B-2 levels at 10 uM after 105 mins by immunoblot analysis; assay type: functional, cell-based; method in brief: as §7
NB-4 [33] = test: Cell cycle arrest in human NB4 cells at 50 to 10000 nM after 24 hrs by propidium iodide staining-based flow cytometric analysis; assay type: functional; method in brief: as §5
HL-60 [34] = test: Induction of autophagy in serum starved human HL60 cells assessed as increase in LC3B-2 levels at 10 uM after 105 mins in presence of lysosomal inhibitor chloroquine by immunoblot analysis; assay type: functional, cell-based; method in brief: as §7
HL-60 [35] = test: Induction of autophagy in human HL60 cells assessed as […] in LC3B-2 levels at 10 uM after 16 hrs in presence of lysosomal inhibitor chloroquine by immunoblot analysis; assay type: functional, cell-based; method in brief: as §7
NB-4 [36] = test: Induction of differentiation in human NB4 cells at 500 nM after 24 hrs in presence of ATRA by CD11c staining-based flow cytometric analysis; assay type: functional, cell-based
Method in brief: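 NB4 exposed to 0.5 μM compound together with 1 μM ATRA for 24 h. Cells stained with PE-conjugated CD11c (mouse IgG1-PE control) for 1 h at 4 °C in the dark, washed, resuspended in PBS with propidium iodide (0.25 μg/mL), then analysed by flow cytometry. Biological triplicates, mean ± S.E.M.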

Tubulin (Homo sapiens) [37] = target: T1, Tubulin (Homo sapiens); test: Displacement of podophyllotoxin from tubulin (unknown origin) by ultracentrifugation method; assay type: protein-complex assay
NB-4 [38] = test: Cell cycle arrest in human NB4 cells assessed as accumulation of cells at G2/M phase at 50 to 10000 nM after 24 hrs by propidium iodide staining-based flow cytometric analysis; assay type: functional; method in brief: as §5

SMILES	IC50 (NCI-H929 [1]) [nM]	IC50 (SCC-4 [3]) [nM]	IC50 (Ca9-22 [5]) [nM]	IC50 (Ca9-22 [6]) [nM]	IC50 (Ca9-22 [7]) [nM]	Activity (NB-4 [10])	IC50 (NIH3T3 [13]) [nM]	inhibition (Tubulin (Homo sapiens) [15])	Activity (HL-60 [18])	IC50 (A2780) [nM]	IC50 [22] [nM]	Ratio IC50 [23]	IC50 (NIH3T3 [25]) [nM]	solubility at 20 min, 15 µM [26] [µM]	Kb (Tubulin (Homo sapiens) [28]) [×10⁷ /M]	Ratio IC50 [29]	Activity (HL-60 [32])	further results
CC(=O)OC1=C(c2ccccc2-c2ccccc2)Oc2ccccc2-n2cccc21	> 50000	9370	8000	4500	6300	–	–	–	–	–	–	–	–	–	–	–	–	Activity (Ca9-22 [2]): inactive; Activity (SCC-4 [4]): >40%
CC(=O)OC1=C(c2cccc3ccccc23)Oc2cc3ccccc3cc2-n2cccc21	376	160	210	83	170	Dose-dependent effect	126	Active	Active	249	240	2.42	306	0.62 (≈ 0.259 µg/mL)	4.4	0.96	Active	Activity (PC-9 [8]): Active; Activity (HCC827 [9]): Active; Activity (PC-9 [11]): Active; Activity (HCC827 [12]): inactive; Activity (NCI-H929 [14]): >40%; Activity (HCC827 [16]): Active; Activity (PC-9 [17]): Active; Activity (HL-60 [19]): Active; solubility at 12 h [20]: 26 µM (≈ 10.9 µg/mL); Activity (SCC-4 [21]): >40%; Activity (B16-F1): Active; solubility at 12 h [24]: 29.4 µM (≈ 12.3 µg/mL); Activity (B16-F10): Active; Activity (PC-9 [27]): Active; Activity (A549): Active; Activity (HCC827 [30]): Active; Activity (HCC827 [31]): Active
CC(=O)OC1=C(c2ccc3c(c2)OCO3)Oc2cc3ccccc3cc2-n2cccc21	–	–	–	–	–	Dose-dependent effect	2780	Active	Active	2050	7100	0.73	2040	0.14 (≈ 0.0576 µg/mL)	2	3.46	Active	Activity (NB-4 [33]): inactive; Activity (HL-60 [34]): Active; Activity (HL-60 [35]): Active; Activity (NB-4 [36]): Active; inhibition (Tubulin (Homo sapiens) [37]): Active; Activity (NB-4 [38]): Active
